Series [1] deals with Rattus norvegicus. The series can be described thus: Anticonvulsant activity in Sprague-Dawley rat assessed as protection against pilocarpine-induced convulsive status epilepticus at 50 mg/kg, ip. It counts as functional, organism-based. In a few lines: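 Male Sprague Dawley rats (150–180 g) dosed ip, pilocarpine 50 mg/kg ip given; compound dosed immediately at first behavioral Stage 3 seizure or 30 min later. Number protected from Racine Stage 3 or greater seizures recorded.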

Series [2] deals with Histamine H3 receptor (Homo sapiens, UniProt Q9Y5N1). The series can be described thus: Displacement of [3H]-Nalpha-methylhistamine from human recombinant histamine H3 receptor expressed in HEK293 cells after 90 mins. It counts as cell-based.
Sequence of Histamine H3 receptor (Q9Y5N1 whole entry): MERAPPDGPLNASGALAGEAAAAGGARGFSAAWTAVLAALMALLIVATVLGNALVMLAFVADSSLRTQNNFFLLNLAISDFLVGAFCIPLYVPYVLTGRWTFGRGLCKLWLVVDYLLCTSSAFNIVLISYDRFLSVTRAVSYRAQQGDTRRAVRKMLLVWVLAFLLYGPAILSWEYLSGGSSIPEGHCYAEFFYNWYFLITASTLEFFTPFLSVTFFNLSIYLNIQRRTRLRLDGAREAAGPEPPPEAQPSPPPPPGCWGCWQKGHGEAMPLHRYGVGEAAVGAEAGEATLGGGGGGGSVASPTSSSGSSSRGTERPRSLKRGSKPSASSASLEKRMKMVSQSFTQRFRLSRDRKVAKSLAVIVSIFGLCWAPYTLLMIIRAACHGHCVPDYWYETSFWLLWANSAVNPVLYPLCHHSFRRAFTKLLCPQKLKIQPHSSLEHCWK
The subject of series [3] is Mus musculus. Kind of series: Anticonvulsant activity in CF1 albino mouse assessed as protection against maximal electroshock-induced seizure at 30 mg/kg, ip after 0.5 hrs. The class given is functional, organism-based. In a few lines: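 Male CF-1 mice dosed ip as suspension in 0.5% methylcellulose. Corneal electrodes deliver 60 Hz alternating current, 50 mA for […], after a drop of 0.5% tetracaine HCl in 0.9% NaCl per eye. Protection means abolition of hindlimb tonic extension; scored as protected/tested, or ED50 with 95% confidence interval.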

The test system of series [4] is Mus musculus. Kind of series: Neurotoxicity in CF1 albino mouse at 3 mg/kg, ip after 0.5 hrs by rotarod test. The class given is toxicity, organism-based. The following applies: in vivo. In a few lines: (§1)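 Rotarod neurotoxicity in male albino CF-1 mice dosed ip with compound suspended in 0.5% methylcellulose. Animal placed on a 1 inch diameter knurled plastic rod rotating at 6 rpm. Neurotoxicity scored when the animal falls off three times within 1 min. Readout is number of animals toxic/number tested at the stated time after dosing. TD50 with 95% confidence interval from the quantitative study.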

Series [5] deals with Mus musculus. The series can be described thus: Neurotoxicity in CF1 albino mouse at 10 mg/kg, ip after 0.5 hrs by rotarod test. The following applies: in vivo. It counts as toxicity, organism-based. In a few lines:
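Rotarod neurotoxicity in male CF-1 mice dosed ip as 0.5% methylcellulose suspension: mouse placed on 1 inch knurled rod rotating at 6 rpm; toxicity when the animal falls off three times within 1 min, with other signs noted. Scored as toxic/tested at 0.5 h and 4 h.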

Series [6] has as its system Mus musculus. The series can be described thus: Neurotoxicity in CF1 albino mouse at 30 mg/kg, ip after 0.5 hrs by rotarod test. It counts as toxicity, organism-based. The following applies: in vivo. In a few lines: as §1
The test system of series [7] is Mus musculus. The series can be described thus: Neurotoxicity in CF1 albino mouse at 30 mg/kg, ip after 4 hrs by rotarod test. The settings on record: in vivo. It counts as toxicity, organism-based. In a few lines: as §1
The subject of series [8] is Mus musculus. The series can be described thus: Neurotoxicity in CF1 albino mouse at 100 mg/kg, ip after 4 hrs by rotarod test. It counts as toxicity, organism-based. The following applies: in vivo. In a few lines:
as §1

For series [9], the system named is Rattus norvegicus. Kind of series: Anticonvulsant activity in Sprague-Dawley rat assessed as protection against maximal electroshock-induced seizure at 30 mg/kg, ip after 0.5 hrs. The class given is functional, organism-based.
Series [10] has as its system Rattus norvegicus. Kind of series: Anticonvulsant activity in Sprague-Dawley rat assessed as protection against maximal electroshock-induced seizure at 30 mg/kg, ip after 2 hrs. The class given is functional, organism-based.
The subject of series [11] is Rattus norvegicus. The series can be described thus: Neurotoxicity in Sprague-Dawley rat at 30 mg/kg, ip after 0.5 hrs by rotarod test. It counts as toxicity, organism-based. The following applies: in vivo. In a few lines:
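Male Sprague–Dawley rats given compound ip as a suspension in 0.5% methylcellulose, groups of four. Rotarod: 1 inch knurled rod at 6 rpm; three falls within 1 min counts as neurotoxic. Scored as number toxic/number tested at pretreatment times between 0.25 and 4 h, or at the stated time.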

The test system of series [12] is Mus musculus. The series can be described thus: Neurotoxicity in CF1 albino mouse at 30 mg/kg, ip after 0.25 to 4 hrs by rotarod test. It counts as toxicity, organism-based. The following applies: in vivo. In a few lines: as §1

Molecules are shown by their SMILES. Calls of active or inactive are those of the source. No cut-off for these calls is given here.

Regarding `CC1CCCN(CCCCCCCOc2ccc(Cl)cc2)C1.O=C(O)C(=O)O` (configuration not stated), the outcome in series [1] was inactive. In [2], the inhibition constant (Ki) worked out at 180 nM. The outcome in series [3], in series [9] and in [10] was Active. The Activity result in series [4], in series [5], in series [6], in series [7], in series [8] and in series [11] was “Non-toxic” throughout. The Activity entry in [12] was “Non-toxic”.

Source of the values: ChEMBL document CHEMBL3745596, “Chlorophenoxy aminoalkyl derivatives as histamine H(3)R ligands and antiseizure agents” (Bioorg Med Chem, 2016).
